5-HT1A blocker – human 5-HT1a receptor antagonists, primary screen, cell-based, CHO, Ga15 NFAT-bla reporter; CHO 5-HT1a Ga15 NFAT-bla reporter, antagonist mode; inhibition, % at 10 µM; AID 612, 2007; actives 0.68% (n = 62,000); 5-hydroxytryptamine receptor 1A (Homo sapiens), P08908;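 active means inhibition above the mean of all tested compounds plus 3 SD, cut at about 43% in these data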;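 further: receptor stimulated by 5-CT agonist at 100 nM near EC80; beta-lactamase reporter measured by ratiometric fluorescence of a cleavable substrate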
Target sequence (P08908 whole entry, looked up): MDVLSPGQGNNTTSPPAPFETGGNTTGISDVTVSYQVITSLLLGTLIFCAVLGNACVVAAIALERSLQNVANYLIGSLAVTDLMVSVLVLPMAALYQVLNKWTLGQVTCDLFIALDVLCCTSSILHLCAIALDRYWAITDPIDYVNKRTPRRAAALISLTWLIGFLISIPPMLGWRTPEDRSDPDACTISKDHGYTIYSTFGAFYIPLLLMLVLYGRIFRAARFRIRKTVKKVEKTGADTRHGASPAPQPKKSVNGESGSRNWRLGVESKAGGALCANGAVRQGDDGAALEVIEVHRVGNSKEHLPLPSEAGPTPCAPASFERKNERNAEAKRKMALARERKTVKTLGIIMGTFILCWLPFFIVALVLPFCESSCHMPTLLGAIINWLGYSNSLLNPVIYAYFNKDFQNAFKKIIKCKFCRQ
S1P3 ag – human S1P3 receptor agonists, primary screen, cell-based, primary and confirmation, NFAT-BLA reporter; AID 373, 2006; S1P3 NFAT-BLA reporter cells, agonism, FRET ratio; relative to 1 µM S1P, basal subtracted; actives 0.1% (n = 60,000); activation, % at 4.5 µM; Sphingosine 1-phosphate receptor 3 (Homo sapiens), Q99500;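 active means activation above the screen-wide mean plus 3 SD, cut at about 4.5% in these data, passing the limit was not always enough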
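Material: Human S1P3 NFAT-BLA reporter CHO cells | Incubation: Overnight plating, 4 h compound 37 °C, 2 h substrate RT | Signal: FRET β-lactamase substrate fluorescence, excitation 405 nm, 460/535 nm emission ratio, background-subtracted | Compound: 4.5 µM final, single dose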
HTR1E agonist – 5-HT1E receptor agonists, primary screen, cell-based, HTS. 5-hydroxytryptamine receptor 1E (Homo sapiens), P28566. CHO 5-HT1E Ga15 NFAT-bla reporter, FRET; 0% DMSO wells, 100% control agonist wells. activation, % at 6 µM. actives 0.69% (n = 65,000). AID 574, 2007;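 active means activation above a set limit, the screen-wide mean activation plus 3 SD, cut at about 8.5% in these data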;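 further: 100% = positive control agonist at 1 µM giving full maximal response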
5HT1a ag – human 5-HT1a receptor agonists, primary screen, cell-based, CHO, Ga15 NFAT-bla reporter; 5-hydroxytryptamine receptor 1A (Homo sapiens), P08908; CHO 5-HT1a Ga15 NFAT-bla reporter, FRET ratio; 0% basal, 100% maximal reference agonist; activation, % at 10 µM; actives 0.56% (n = 65,000);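 active means activation above the screen-wide mean activation plus 3 SD, cut at about 19% in these data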;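 further: 0% = DMSO wells and 100% = 5-CT at EC100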
HTR1E antagonist – 5-HT1E receptor antagonists, primary screen, cell-based, HTS. CHO 5-HT1E Ga15 NFAT-bla reporter, FRET, antagonist. actives 0.99% (n = 65,000). 5-hydroxytryptamine receptor 1E (Homo sapiens), P28566. inhibition, % at 6 µM;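 active means inhibition above a set limit, the mean inhibition across every tested compound plus 3 SD, cut at about 29% in these data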;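 further: signal is the 460 over 535 nm emission ratio of beta-lactamase substrate; 0% = agonist plus DMSO wells and 100% = wells without agonist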
S1P1 ag pot – S1P1 agonists and agonism potentiators, primary screen, cell-based, primary and confirmation screens, CRE-bla reporter. Sphingosine 1-phosphate receptor 1 (Homo sapiens), P21453. S1P1 CRE-bla cells, forskolin, beta-lactamase FRET, potentiator mode; S1P1 agonist co-added at EC20, 2 nM; 100% = saturating reference agonist, 0% = basal. activation, % at 9.5 µM. actives 0.57% (n = 56,000). AID 449, 2006;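 active means activation above a cutoff set at the mean activation of all tested compounds plus 3 SD, cut at about 54% in these data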;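 further: forskolin at 4 µM as EC80 and the EC20 agonist is SEW2871; 100% = SEW2871 at its EC100 plus forskolin at EC80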
An asterisk follows results filed as active; . = no result shown. Sampled rows, rich in hits. Any-hit rate of the full collection: about 3%.

SMILES	5-HT1A blocker	S1P3 ag	HTR1E agonist	5HT1a ag	HTR1E antagonist	S1P1 ag pot
Cn1c(C(=O)N(Cc2ccccc2)Cc2ccccn2)cc2sccc21	22	0	-1	1	2	-2
CC(C)NCC(O)COc1cccc2[nH]ccc12 (centres undefined)	.	-2	8.7*	1	-7	6
COCCCNC(=O)C1CCCN(C(=O)Nc2ccc(OC)cc2)C1 (centres undefined)	9	0	-1	-4	-3	0
COc1ccc(NC(=O)C2CCCN(S(=O)(=O)c3cccnc3)C2)c(OC)c1 (centres undefined)	4	0	1	-3	-1	-8
Cc1onc(-c2c(Cl)cccc2Cl)c1C(=O)N1CCc2ccccc21	-11	7.4*	0	-4	11	-12
CCOC(=O)C1CCN(c2ncnc3c2cnn3-c2ccc(Cl)cc2)CC1	.	-4	0	3	-4	-12
CC(C)(C)C(=O)N=C1SC2CS(=O)(=O)CC2N1c1ccc2c(c1)OCO2 (centres undefined)	-4	-2	0	0	12	1
Cc1cc(C(=O)OCC(=O)Nc2cc(C(F)(F)F)ccc2N2CCOCC2)c(C)o1	25	0	1	-1	5	-11
O=C(c1ccco1)N1CCN(C(=O)N2c3ccccc3Sc3ccccc32)CC1	58*	-2	-1	-2	74*	15
COc1cc(OC)cc(C(=O)N2c3ccc(F)cc3CCC2C)c1 (centres undefined)	2	1	26*	1	-6	2
Cc1cccc(N2CCN(C(=O)c3ccc(Cl)c(S(=O)(=O)NCc4ccco4)c3)CC2)c1C	7	-2	16*	4	8	-6
COC(=O)CCC(=O)Nc1ccc(Br)cc1	-7	0	-1	-5	2	-15
CCC(c1nnc(SCC(=O)NCCc2ccc(Cl)cc2Cl)o1)N(C)C (centres undefined)	6	0	1	-1	-12	12
N#Cc1nc(COc2cccc(Cl)c2)oc1N1CCCC1	3	0	0	23*	0	0
CCOc1ccc(NC(=O)N2CCN(c3nc4ccccc4s3)CC2)cc1	-4	-1	17*	-1	13	19
Cn1c(=O)c2c(nc(Sc3n[nH]c(N)n3)n2Cc2ccccc2Cl)n(C)c1=O	-7	-1	0	-1	0	14
O=C(CSc1nnnn1-c1ccc(Cl)cc1)N1CCc2ccccc2C1	-20	-1	-1	-1	-2	7
CCOc1ccc(S(=O)(=O)Nc2ccc(Cl)cn2)c(C)c1C	14	-1	-1	0	-3	43
CC(C)(CC(=O)N1CCN(c2ccc(Cl)cc2)CC1)CC1=NS(=O)(=O)c2ccccc2N1	-4	-1	1	2	4	63*
Cc1cc(C)n(S(=O)(=O)c2cccc(Cl)c2Cl)n1	-4	-1	0	0	23	-12
CSc1ncccc1C(=O)OCc1ccccc1	-11	0	-1	-2	-4	-23
COc1ccc(S(=O)(=O)Cc2ccccc2)cc1N	-6	0	-1	-1	-3	-11
COc1ccc2nc(SCc3nc(N)nc(Nc4ccccc4)n3)[nH]c2c1	6	1	2	5	40*	-69
Cc1nc2ncnn2c(N2CCN(C(=O)Cc3cccs3)CC2)c1C	-2	.	1	1	9	.
COc1ccc(-c2nn(CC(=O)N(C)C)c(=O)c3ccccc23)cc1	6	0	0	0	-2	.
